Drawing on ChEMBL document CHEMBL2086393, “Haloenol pyranones and morpholinones as antineoplastic agents of prostate cancer” (Bioorg Med Chem Lett, 2012), this text covers IC50, Activity and inhibition for 11 compounds.

Assay [1] relates to PC-3. Nature of the assay: Antineoplastic activity against human PC3 cells after 24 hrs by MTT assay. The settings on record: PC-3, 24 h. The assay is classed as functional, cell-based. In outline: (§1)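 LNCaP and PC-3 human prostate cancer cells were exposed to compound for 24, 48 or 72 h, and growth was read as the change in MTT staining. IC50 was calculated from 3–5 experiments, each run in duplicate on separate cell passages.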
(Tetrazolium assays rely on reduction of a dye to a coloured formazan, in cell work by metabolically active cells.)

Assay [2] concerns PC-3. Nature of the assay: Antineoplastic activity against human PC3 cells after 48 hrs by MTT assay. The assay is classed as functional, cell-based. The settings on record: PC-3, 48 h. In outline:
as §1

Assay [3] has as its system LNCaP. Nature of the assay: Antineoplastic activity against human LNCAP cells after 48 hrs by MTT assay. The assay is classed as functional, cell-based. In outline:
as §1

Assay [4] deals with LNCaP. Kind of assay: Antineoplastic activity against human LNCAP cells after 72 hrs by MTT assay. The assay is classed as functional, cell-based. In outline:
as §1

Assay [5] concerns PC-3. Nature of the assay: Antineoplastic activity against human PC3 cells after 72 hrs by MTT assay. The assay is classed as functional, cell-based. The following applies: PC-3, 72 h. In outline:
as §1

Assay [6] deals with LNCaP. Kind of assay: Antineoplastic activity against human LNCAP cells after 24 hrs by MTT assay. It is filed as functional, cell-based. Summed up:
as §1

Assay [7] has as its system LNCaP. Kind of assay: Cell cycle arrest in human LNCAP cells assessed as decrease in S phase cells at 5 uM after 24 hrs by PI-based flow cytometric analysis relative to control. It is filed as functional. Summed up: (§2)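 LNCaP cells were treated for 24 h at 5 or 10 μM. Cells were stained with propidium iodide and analysed by flow cytometry for the percentages in G1, S and G2/M phases, compared with control.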
In general terms: In flow cytometry, cells or beads pass a laser one at a time.

In assay [8] the test system is LNCaP. Kind of assay: Cell cycle arrest in human LNCAP cells assessed as increase in G1 phase cells at 10 uM after 24 hrs by PI-based flow cytometric analysis relative to control. It is filed as functional. In outline: as §2
In assay [9] the test system is LNCaP. Kind of assay: Cell cycle arrest in human LNCAP cells assessed as decrease in S phase cells at 10 uM after 24 hrs by PI-based flow cytometric analysis relative to control. It is filed as functional. In outline:
as §2

The test system of assay [10] is LNCaP. Nature of the assay: Induction of apoptosis in human LNCAP cells at 5 uM after 72 hrs by phase-contrast microscopic analysis. The assay is classed as functional, cell-based. In outline:
(§3)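 LNCaP cells were treated at 5 μM for 72 h. Cells were inspected by eye under phase-contrast microscopy for changes in shape and differentiation, death, and signs of apoptosis or necrosis, compared with a DMSO vehicle control.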

The test system of assay [11] is LNCaP. Kind of assay: Cell cycle arrest in human LNCAP cells assessed as increase in G1 phase cells at 5 uM after 24 hrs by PI-based flow cytometric analysis relative to control. It is filed as functional. Summed up: as §2
The species named for assay [12] is Rattus norvegicus. Nature of the assay: Inhibition of iPLA2beta in rat kidney cytosol using arachidonoyl thio-phosphatidylcholine as substrate up to 100 uM after 0.5 hrs by spectrophotometry. The assay is classed as tissue-based. Summed up: (§4)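 Cytosolic fractions were preincubated with compound at 0–100 μM for 0.5 h. Arachidonoyl thiophosphatidylcholine, a hydrolysable thioester probe of PLA2 activity, was then added to follow enzyme activity.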

In assay [13] the test system is LNCaP. Kind of assay: Induction of necrosis in human LNCAP cells at 5 uM after 72 hrs by phase-contrast microscopic analysis. The assay is classed as functional, cell-based. Summed up: as §3
Assay [14] relates to LNCaP. Nature of the assay: Cell cycle arrest in human LNCAP cells assessed as decrease in G2/M phase cells at 5 uM after 24 hrs by PI-based flow cytometric analysis relative to control. It is filed as functional. Summed up: as §2
In assay [15] the test system is LNCaP. Nature of the assay: Antineoplastic activity against human LNCAP cells at 5 to 13 uM by MTT assay. It is filed as functional, cell-based. The settings on record: TDE = time-dependent effect. Summed up:
as §1

Assay [16] concerns LNCaP. Nature of the assay: Cytotoxicity against human LNCAP cells assessed as change in cell shape at 5 uM after 72 hrs by phase-contrast microscopic analysis. It is filed as functional, cell-based. In outline:
as §3

The subject of assay [17] is LNCaP. Nature of the assay: Cytotoxicity against human LNCAP cells assessed as change in cell differentiation at 5 uM after 72 hrs by phase-contrast microscopic analysis. The assay is classed as functional, cell-based. Summed up: as §3
The subject of assay [18] is LNCaP. Kind of assay: Cytotoxicity against human LNCAP cells assessed as cell death at 5 uM after 72 hrs by phase-contrast microscopic analysis. The assay is classed as functional, cell-based. Summed up: as §3
Assay [19] is filed under the species Rattus norvegicus. Nature of the assay: Inhibition of iPLA2beta in rat kidney cytosol using arachidonoyl thio-phosphatidylcholine as substrate after 0.5 hrs by spectrophotometry. The assay is classed as tissue-based. Summed up:
as §4

For assay [20], the system named is PC-3. Nature of the assay: Antineoplastic activity against human PC3 cells at 14 to 34 uM by MTT assay. The assay is classed as functional, cell-based. The following applies: TDE = time-dependent effect. In outline:
as §1

Each structure is given as a SMILES string. The source made the active and inactive calls. The rule behind the calls is not given here.

The term IC50 denotes the point on the concentration scale where inhibition reaches its midpoint. A lower IC50 goes with inhibition by little substance. Consider `C#CCN1CC(=O)O/C(=C/Br)C1`, for which the IC50 in assay [1] was found to be 13 µM; in assay [2] it was 10 µM; in [3], 29 µM; in assay [4], 28 µM; in assay [5], 7 µM; in assay [6], 25 µM.

Regarding `C#CCN1C/C(=C\Br)OC(=O)[C@H]1c1ccccc1`, the result in assay [7], in assay [8], in assay [9], in assay [10], in assay [11] and in assay [13] was Active. In assay [14], the outcome was Active. Besides, the IC50 in assay [1] is 8 µM; in assay [2], 6 µM; in assay [3], 6 µM; in assay [4] it was 3 µM; in assay [5], 3 µM; in assay [6], 6 µM. The inhibition entry in [12] is “inactive”.

As to `O=C1O/C(=C/Br)CC[C@H]1c1cccc2ccccc12`, the inhibition result in assay [12] is “Active”.

With `O=C1CCC/C(=C\I)O1`, the IC50 in assay [1] was 32 µM; in assay [2], 15 µM; in assay [3] it was 5 µM; in assay [4], 7 µM; in [5] it was 16 µM; in assay [6] it was 9 µM.

`O=C1O/C(=C/Br)CCC1c1cccc2ccccc12` (racemic) [BROMOENOL LACTONE]: the result in [7], in assay [8], in [9], in assay [11] and in assay [14] was Active. The IC50 in assay [1] was 34 µM; in [2], 26 µM; in assay [3], 5 µM; in assay [4], 9 µM; in [5] it was 14 µM; in assay [6], 13 µM. For the same compound, the Activity entry in assay [15] and in [20] was “tde” each time. The outcome in [16], in assay [17] and in [18] was inactive. Besides, in assay [19], the inhibition result is “Dose-dependent effect”.

Take `C#CCN1C/C(=C\Br)OC(=O)[C@@H]1c1ccccc1`: the result in [7], in assay [8], in [9], in assay [11] and in assay [14] was Active. Moreover, the IC50 in assay [1] turned out to be 15 µM; in assay [2] it was 13 µM; in [3], 3 µM; in assay [4] it was 3 µM; in assay [5] it was 5 µM; in assay [6], 8 µM. The inhibition entry in [12] was “Active”.

Turning to `O=C1CCC/C(=C\Br)O1`, the IC50 in assay [1] stood at 19 µM; in assay [2], 23 µM; in assay [3], 5 µM; in [4] it was 5 µM; in assay [5], 14 µM; in [6], 10 µM.

`O=C1O/C(=C/Br)CN(Cc2ccccc2)[C@H]1c1ccccc1`: the IC50 in assay [1] was 4 µM; in [2], 1 µM; in assay [3] it was 4 µM; in assay [4] it was 3 µM; in assay [5], 4 µM; in [6] it was 3 µM.

Regarding `C#CCN1C/C(=C\I)OC(=O)[C@@H]1c1ccccc1`, the IC50 is 21 µM in assay [1]; 21 µM in assay [2]; 23 µM in assay [3]; 20 µM in assay [4]; 25 µM in assay [5]; 26 µM in assay [6].

Regarding `C#CCN1C/C(=C\Br)OC(=O)[C@@H]1Cc1ccccc1`, the IC50 in assay [1] came out at 33 µM; in assay [2] it was 57 µM; in [3], 26 µM; in assay [4] it was 32 µM; in assay [5] it was 39 µM; in [6], 41 µM.

For `O=C1O/C(=C/Br)CCC1c1ccccc1` (racemic), the outcome in assay [7], in [8], in assay [9], in assay [11] and in [14] was Active. Further, the IC50 was found to be 27 µM in assay [1]; 10 µM in assay [2]; 5 µM in assay [3]; 4 µM in assay [4]; 6 µM in assay [5]; 31 µM in assay [6]. The outcome in assay [16], in assay [17] and in assay [18] was inactive. Besides, the inhibition entry in assay [19] is “Dose-dependent effect”.
